≈ marks a conversion by molar mass, not a printed value.
How the values were obtained:
Type in all cases: functional
Klebsiella aerogenes = test: Antibacterial activity against gram negative Klebsiella aerogenes(MTCC 39)
Summary of the method: (§1)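 MIC determined by broth dilution per NCCL standards; test panel comprised Gram-positive Bacillus subtilis (MTCC 441), Bacillus sphaericus (MTCC 11), Staphylococcus aureus (MTCC 96) and Gram-negative Chromobacterium violaceum (MTCC 2656), Klebsiella aerogenes (MTCC 39), Pseudomonas aeruginosa (MTCC 741); highest concentration tested 200 μg/ml; penicillin and streptomycin run under identical conditions as reference agents.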

[1] = system: Chromobacterium violaceum; test: Antibacterial activity against gram negative Chromobacterium violaceum(MTCC 2656); summary of the method: as §1
Bacillus subtilis = test: Antibacterial activity against gram positive Bacillus subtilis MTCC 441; summary of the method: as §1
Staphylococcus aureus = test: Antibacterial activity against gram positive Staphylococcus aureus(MTCC 96); summary of the method: as §1
[2] = system: Lysinibacillus sphaericus; test: Antibacterial activity against gram positive Bacillus sphaericus (MTCC 11)
Summary of the method: (§2)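 MICs were determined by broth dilution following National Committee for Clinical Laboratory (NCCL) standards. The same conditions were used for penicillin and streptomycin as reference agents.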

Pseudomonas aeruginosa = test: Antibacterial activity against gram negative Pseudomonas aeruginosa (MTCC 741); summary of the method: as §2

Row | Structure (SMILES) | MIC (Klebsiella aerogenes) | MIC [1] | MIC (Bacillus subtilis) | MIC (Staphylococcus aureus) | MIC [2] | MIC (Pseudomonas aeruginosa)
1 | CN1CCN(CCCOc2cc(O)c3c(=O)cc(-c4ccccc4)oc3c2)CC1 | 25 µg/mL (≈ 63.4 µM) | 12.5 µg/mL (≈ 31.7 µM) | 12.5 µg/mL (≈ 31.7 µM) | 25 µg/mL (≈ 63.4 µM) | 12.5 µg/mL (≈ 31.7 µM) | –
2 | CN(C)CCCCCCOc1cc(O)c2c(=O)cc(-c3ccccc3)oc2c1 | 25 µg/mL (≈ 65.5 µM) | 25 µg/mL (≈ 65.5 µM) | 12.5 µg/mL (≈ 32.8 µM) | 25 µg/mL (≈ 65.5 µM) | 12.5 µg/mL (≈ 32.8 µM) | –
3 | O=c1cc(-c2ccccc2)oc2cc(OCCCN3CCCCC3)cc(O)c12 | 25 µg/mL (≈ 65.9 µM) | 6.25 µg/mL (≈ 16.5 µM) | 25 µg/mL (≈ 65.9 µM) | 12.5 µg/mL (≈ 32.9 µM) | 12.5 µg/mL (≈ 32.9 µM) | –
4 | O=c1cc(-c2ccccc2)oc2cc(OCCCN3CCOCC3)cc(O)c12 | 25 µg/mL (≈ 65.5 µM) | 12.5 µg/mL (≈ 32.8 µM) | 12.5 µg/mL (≈ 32.8 µM) | 25 µg/mL (≈ 65.5 µM) | 12.5 µg/mL (≈ 32.8 µM) | –
5 | CN(C)CCCOc1cc(O)c2c(=O)cc(-c3ccccc3)oc2c1 | 25 µg/mL (≈ 73.7 µM) | 12.5 µg/mL (≈ 36.8 µM) | 25 µg/mL (≈ 73.7 µM) | 12.5 µg/mL (≈ 36.8 µM) | 12.5 µg/mL (≈ 36.8 µM) | –
6 | CN(C)CCCCOc1cc(O)c2c(=O)cc(-c3ccccc3)oc2c1 | 25 µg/mL (≈ 70.7 µM) | 12.5 µg/mL (≈ 35.4 µM) | 6.25 µg/mL (≈ 17.7 µM) | 25 µg/mL (≈ 70.7 µM) | 6.25 µg/mL (≈ 17.7 µM) | –
7 | CC1(C)S[C@@H]2[C@H](NC(=O)Cc3ccccc3)C(=O)N2[C@H]1C(=O)O [PENICILLIN G] | 6.25 µg/mL (≈ 18.7 µM) | 12.5 µg/mL (≈ 37.4 µM) | 1.56 µg/mL (≈ 4.67 µM) | 1.56 µg/mL (≈ 4.67 µM) | 3.12 µg/mL (≈ 9.35 µM) | 6.25 µg/mL (≈ 18.7 µM)
8 | O=c1cc(-c2ccccc2)oc2cc(OCCCCCCN3CCCCC3)cc(O)c12 | 25 µg/mL (≈ 59.3 µM) | 25 µg/mL (≈ 59.3 µM) | 25 µg/mL (≈ 59.3 µM) | 25 µg/mL (≈ 59.3 µM) | 12.5 µg/mL (≈ 29.7 µM) | –
9 | O=c1cc(-c2ccccc2)oc2cc(OCCCCN3CCOCC3)cc(O)c12 | 12.5 µg/mL (≈ 31.6 µM) | 6.25 µg/mL (≈ 15.8 µM) | 6.25 µg/mL (≈ 15.8 µM) | 12.5 µg/mL (≈ 31.6 µM) | 6.25 µg/mL (≈ 15.8 µM) | –
10 | O=c1cc(-c2ccccc2)oc2cc(O)cc(O)c12 [CHRYSIN] | 50 µg/mL (≈ 197 µM) | 25 µg/mL (≈ 98.3 µM) | 50 µg/mL (≈ 197 µM) | 50 µg/mL (≈ 197 µM) | 25 µg/mL (≈ 98.3 µM) | –
11 | CN1CCN(CCCCCCOc2cc(O)c3c(=O)cc(-c4ccccc4)oc3c2)CC1 | 25 µg/mL (≈ 57.3 µM) | 12.5 µg/mL (≈ 28.6 µM) | 25 µg/mL (≈ 57.3 µM) | 12.5 µg/mL (≈ 28.6 µM) | 25 µg/mL (≈ 57.3 µM) | –
12 | CN1CCN(CCCCOc2cc(O)c3c(=O)cc(-c4ccccc4)oc3c2)CC1 | 12.5 µg/mL (≈ 30.6 µM) | 6.25 µg/mL (≈ 15.3 µM) | 25 µg/mL (≈ 61.2 µM) | 12.5 µg/mL (≈ 30.6 µM) | 6.25 µg/mL (≈ 15.3 µM) | –
13 | O=c1cc(-c2ccccc2)oc2cc(OCCCCCCN3CCOCC3)cc(O)c12 | 25 µg/mL (≈ 59 µM) | 25 µg/mL (≈ 59 µM) | 25 µg/mL (≈ 59 µM) | 25 µg/mL (≈ 59 µM) | 25 µg/mL (≈ 59 µM) | –
14 | O=c1cc(-c2ccccc2)oc2cc(OCCCCN3CCCCC3)cc(O)c12 | 25 µg/mL (≈ 63.5 µM) | 6.25 µg/mL (≈ 15.9 µM) | 12.5 µg/mL (≈ 31.8 µM) | 25 µg/mL (≈ 63.5 µM) | 12.5 µg/mL (≈ 31.8 µM) | –
15 | CN[C@@H]1[C@H](O[C@H]2[C@H](O[C@H]3[C@H](O)[C@@H](O)[C@H](N=C(N)N)[C@@H](O)[C@@H]3N=C(N)N)O[C@@H](C)[C@]2(O)C=O)O[C@@H](CO)[C@H](O)[C@H]1O [STREPTOMYCIN] | 1.56 µg/mL (≈ 2.69 µM) | 3.12 µg/mL (≈ 5.37 µM) | 6.25 µg/mL (≈ 10.7 µM) | 6.25 µg/mL (≈ 10.7 µM) | 12.5 µg/mL (≈ 21.5 µM) | 1.56 µg/mL (≈ 2.69 µM)

From ChEMBL document CHEMBL1148560, “Synthesis and biological evaluation of novel C (7) modified chrysin analogues as antibacterial agents” (2006)
